# Bioassay records: PubChem BioAssay, Broad Institute
# Hits are enriched below; roughly 3.4% of the tested compounds scored in any of these assays.
# S100A4 MyoIIA: blocks human S100A4 binding to myosin IIA peptide. P26447. S100A4/TAMRA-MyoIIA peptide fluorescence polarization. inhibition, % at 10.7 µM. actives 0.14% (n = 360,000). AID 652163;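 active = mean inhibition of at least 70% across replicates, with every replicate also reaching that level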
# Target sequence (P26447 whole entry, looked up): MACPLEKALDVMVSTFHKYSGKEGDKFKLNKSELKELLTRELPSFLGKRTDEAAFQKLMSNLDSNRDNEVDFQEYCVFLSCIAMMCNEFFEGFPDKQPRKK
#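 Test system – S100A4 monomer (human) · Compound – single-point compound testing · Schedule – 5 min incubation before reading · Probe or stimulus – TAMRA-labelled myosin IIA heavy-chain peptide probe, 5 nM · Benchmarks – neutral control DMSO, positive control TFP · Medium – Calcium-containing HEPES buffer, pH 7.2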
# AF4-AF9 inh: inhibitors of human MLL-AF4/AF9 interaction. P42568. AlphaScreen, biotin-AF4 peptide binding to FLAG-AF9. inhibition, % at 10 µM. actives 0.47% (n = 350,000). AID 651704;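 active = every replicate reaching a set inhibition limit, whatever the replicate mean, cut at about 25% in these data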;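 note: 0% = plate neutral control median and 100% = total signal loss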
# E-selectin induc: induces E-selectin expression in human endothelial cells | P16581 | HUVEC E-selectin immunofluorescence imaging; normalized: neutral wells 0, TNF-alpha wells 100 | activation, % at 7.58 µM | actives 0.37% (n = 260,000) | AID 686992;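 active = mean E-selectin-positive cell signal at least 10% of the positive control, reached in at least 60% of replicates, without over 20% cell loss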
#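 Read-out: % PE-positive cells | Test system: HUVEC | Doses: One compound dose added by pin transfer | Buffer or medium: EGM-2 over gelatin coat | Signal: Immunofluorescence imaging | Benchmarks: TNF-alpha, DMSO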
# SIRT5 block: sirtuin-5 (human) deacylase inhibition | Q9NXA8 | Purified SirT5, succinyl-peptide AMC, trypsin-coupled fluorescence | inhibition, % at 15 µM | actives 1.1% (n = 330,000) | AID 652115; in the data active = inhibition above about 15%
# Target sequence (Q9NXA8 whole entry, looked up): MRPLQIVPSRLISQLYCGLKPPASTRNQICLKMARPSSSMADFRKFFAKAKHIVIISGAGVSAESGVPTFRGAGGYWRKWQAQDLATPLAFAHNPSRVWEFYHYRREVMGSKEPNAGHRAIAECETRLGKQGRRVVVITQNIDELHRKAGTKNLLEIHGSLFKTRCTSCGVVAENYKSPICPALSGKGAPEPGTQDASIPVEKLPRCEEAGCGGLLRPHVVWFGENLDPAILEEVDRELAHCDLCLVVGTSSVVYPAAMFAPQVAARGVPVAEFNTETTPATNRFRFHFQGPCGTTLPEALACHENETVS
# rRNA inh HTS: inhibitors of bacterial rRNA selective over humanized ribosomes; E. coli WT GFP vs humanized-ribosome RFP mutants, fluorescence, 24 h; active compounds read low; DMSO median 0, no signal -100; GFP signal change (wild-type ribosome), % (test concentration not listed); actives 1.6% (n = 350,000); AID 720706;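 active = significant combined selectivity score with lowered wild-type GFP, culture density cut under 30%, mutant RFP and density less affected; inactive = any of these conditions unmet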
# ERAP1 inh: ERAP1 (human) enzyme inhibition; actives 0.15% (n = 340,000); recombinant ERAP1, Leu-AMC fluorescence, 60 min; AID 652197; inhibition, % at 10.7 µM; Q9NZ08;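 active = mean replicate inhibition of at least 30%, or all replicates individually reaching that 30% level; inactive = mean below 30% and not every replicate reaching it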;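 note: 0% = neutral control wells and 100% = L-leucinethiol positive control wells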
# Starred values were filed as active, the others as inactive; . = no result given; ! = repeats disagree.
SMILES,S100A4 MyoIIA,AF4-AF9 inh,E-selectin induc,SIRT5 block,rRNA inh HTS,ERAP1 inh
CC(C)NC(=O)N(C)C[C@@H]1OCc2cnnn2CCCC(=O)N([C@@H](C)CO)C[C@H]1C,48,-1,0,26*!,8,-3
C[C@@H]1CN([C@@H](C)CO)S(=O)(=O)c2ccc(-c3ccccc3)cc2O[C@H]1CN(C)Cc1cccc(F)c1,143*,-1,0,3,6,-4
COc1ccc(CN(C)C[C@@H]2OCCCC[C@H](C)Oc3ccc(NS(=O)(=O)c4ccc(OC)cc4)cc3C(=O)N([C@H](C)CO)C[C@H]2C)cc1,.,.,0,.,0,.
S=C1NCN(Cc2ccccc2)CN1,-20,-3,.,-4,.,-2
CN=C(Nc1ccc(C(=O)OC)s1)c1ccccc1,0,2,.,32*,11,0
CC1Cc2ccccc2N1CC(=O)Nc1ccc(Cl)c(S(=O)(=O)N(C)C)c1 (centres undefined),4,5,0,16*,12,0
C[C@H](CO)N1C[C@H](C)[C@H](CN(C)C(=O)Nc2ccccc2)Oc2c(NS(=O)(=O)c3cccs3)cccc2C1=O,.,.,50*,.,-4,.
COc1ccccc1C#Cc1cnc2c(c1)C(=O)N([C@@H](C)CO)C[C@H](C)[C@@H](CN(C)C)O2,0,21,0,31*,2,1
COc1ccc(S(=O)(=O)N(CC(=O)NC2CC3CCC2C3)c2ccccc2OC)cc1 (centres undefined),0,0,.,-3,-16,-2
CC(C)CC#Cc1cnc2c(c1)C(=O)N([C@@H](C)CO)C[C@H](C)[C@@H](CN(C)C(=O)c1ccccc1F)O2,-8,-2,0,2,3,-1
O=C(C[C@@H]1C[C@@H]2c3cc(NC(=O)C4CCC4)ccc3O[C@@H]2[C@H](CO)O1)NCCN1CCCCC1,0,1,0,2,3,-1
CN(Cc1ccccc1)C(=O)c1ncn(Cc2ccccc2)c1C(=O)N(C)Cc1ccccc1,-2,0,0,1,-18,-2
CCC(=O)N[C@H]1CC[C@@H](CC(=O)NCc2ccc(OC)cc2)O[C@H]1CO,7,-1,0,1,5,-1
CCc1cccc(CC)c1NC(=S)N1CCn2cccc2C1c1ccncc1 (centres undefined),-2,-1,0,17*,14,3
CCOc1ccc2nc(NC(=O)C3(C)CC3(Br)Br)sc2c1 (centres undefined),-4,5,0,2,-42*,5
CCN(C[C@H]1[C@H](c2ccccc2)[C@H](CO)N1C(C)=O)C(=O)NC(C)C,-5,-4,0,1,2,0
CC1C=NC(S(=O)(=O)N2CC[C@@H]3[C@H](CO)N(C)c4ccc(C#Cc5ccccc5)cc4[C@@H]32)=N1 (some centres undefined),.,.,.,.,-7,.
C[C@@H]1CN([C@@H](C)CO)C(=O)c2cc(C#Cc3ccccc3)cnc2O[C@@H]1CN(C)C(=O)CN(C)C,-19,8,1,0,3,0
CC1(C)CC(c2nc(-c3ccc([N+](=O)[O-])cc3)cs2)CCO1 (centres undefined),4,12,0,0,-42*,4
O=C1O[C@@H](c2ccccc2)[C@@H](c2ccccc2)N2[C@@H](c3ccc(O)cc3)[C@]3(C(=O)Nc4ccc(C#CC5(O)CCCCCC5)cc43)[C@@H](C(=O)N3CCN(c4ncccn4)CC3)[C@H]12,4,-1,.,-3,.,3
CCc1ccc(-n2c(=S)sc3c(=O)n(-c4ccccc4C)c(SCC(=O)O)nc32)cc1,-4,-3,60*,1,-20,4
Cc1cc(=O)[nH]c(N/N=C/c2c(C)nn(-c3ccccc3)c2Cl)n1,-3,-6,.,16*,4,3
CN(CC(=O)Nc1cccc(Cl)c1)S(=O)(=O)c1ccc2c(c1)n(C)c(=O)c(=O)n2C,0,2,0,33*,10,-3
O=C(Nc1nc(-c2ccccc2)cs1)c1ccccc1F,-2,0,1,-1,-20*,-1
C[C@H]1CCCCO[C@H](CN(C)C(=O)Nc2cccc3ccccc23)[C@@H](C)CN([C@@H](C)CO)C(=O)c2cc(NS(=O)(=O)c3ccc(F)cc3)ccc2O1,-3,4,0,17*,0,-5
O=C(CSc1n[nH]c(=O)n1Cc1ccco1)Nc1ccccc1,-1,-2,.,15*,7,.
